Assay results gathered from unrelated publications.
Lines come from different studies, so protocols differ.
Read-out: metabolic stability
Host: mouse

Cc1ccc2[nH]c(=S)n(Cc3cccnc3)c(=O)c2c1 — half-life (liver microsomes; 1 µM, pH 7.4): 4.9 min
Cc1cc(-c2ccnc3[nH]cc(F)c23)ccc1[C@@]1(O)[C@H](C)CNC[C@@H]1C — half-life (liver microsomes): 8 min
NC(=NCCC[C@@H](C(=O)NCc1ccccc1)n1cc(-c2ccc(-c3ccccc3)cc2)nn1)c1ccc([N+](=O)[O-])o1 — half-life (liver microsomes): 120 min
CCN(CC)CCNC(=O)c1c(C)[nH]c(/C=C2\C(=O)Nc3ccc(F)cc32)c1C — half-life (liver microsomes): 17 min
Cc1[nH]c(C)c(S(=O)(=O)Nc2ccc(C(F)(F)F)c(Cl)c2)c1C(=O)N1CCC(F)(F)C1 — half-life (liver microsomes): 11.7 min
CCN(CC)CCOc1ccc2c(=O)c3c([nH]c2c1)CCCC3 — half-life (liver microsomes; 1 µM, pH 7.4): > 60 min
Cc1ccc(CCC(=O)Nc2nnc(S(N)(=O)=O)s2)cc1 — half-life (liver microsomes): > 120 min
COCC(=O)OCc1cc2[nH]c(=S)n(Cc3cccnc3)c(=O)c2cc1Cl — half-life (liver microsomes; 1 µM, pH 7.4): < 5 min
O=c1c2c([nH]c3cc(Oc4ccc(OC(F)(F)F)cc4)c(F)cc13)CCCC2 — half-life (liver microsomes; 1 µM, pH 7.4): 13.2 min
NS(=O)(=O)c1nnc(NC(=O)C2CCCC3(CCCCC3)C2)s1 (stereo not shown) — half-life (liver microsomes): 58.8 min
Cc1cc(-c2ccnc3[nH]cc(F)c23)cc(F)c1[C@@]1(O)[C@H](C)CN(C2COC2)C[C@@H]1C — half-life (liver microsomes): 1.7 min
O=c1c2ccc(OCc3ccc(OC(F)(F)F)cc3)cc2[nH]c2cc(Cl)cc(F)c12 — half-life (liver microsomes; 1 µM, pH 7.4): > 60 min
Cc1cc(-c2ccnc3[nH]cc(F)c23)cc(F)c1[C@@]1(O)[C@H](C)CN(C(=O)CN)C[C@@H]1C — half-life (liver microsomes): 84.1 min
C=CCn1c(=O)c2cnc(Nc3ccc(N4CCN(C)CC4)cc3)nc2n1-c1ccc2c(n1)[C@@](O)(CC)CC2 — half-life (hepatocytes): 91 min
Cc1cc(-c2ccnc3[nH]cc(F)c23)cc(F)c1[C@@]1(O)[C@H](C)CN(C(C)C)C[C@@H]1C — half-life (liver microsomes): 1.5 min
CC(C)n1ncc2c(C(=O)NCC3(C)CNC3)cc(C3CC3)nc21 — half-life (liver microsomes): > 145 min
OCc1ccc(-c2nn(Cc3ccccc3)c3ccccc23)o1 — half-life (liver microsomes): 3 min
O=c1c2ccc(Oc3ccc(OC(F)(F)F)cc3)cc2[nH]c2ccc(Cl)c(F)c12 — half-life (liver microsomes; 1 µM, pH 7.4): > 60 min
O=C(O)Cc1ccccc1Nc1c(Cl)cccc1Cl — half-life (liver microsomes): 44.4 min
CCN(CC)CCNC(=O)c1c(C)[nH]c(/C=C2\C(=O)Nc3ccc(F)cc32)c1C — half-life (liver microsomes; 1 µM, pH 7.4): 14 min
Nc1nnc(-c2ccccc2O)cc1N1CCN(Cc2ccc(N3CCN(CCOc4cccc5c4C(=O)N(C4CCC(=O)NC4=O)C5=O)CC3)c(F)c2)CC1 (stereo not shown) — half-life (liver microsomes; 1 mM): 46 min
O=C1CCC(N2Cc3cc(C4CCN(Cc5ccccc5)CC4)ccc3C2=O)C(=O)N1 (stereo not shown) — half-life (liver microsomes; 1 µM): > 60 min
CN(C)CC(=O)OCc1cc2[nH]c(=S)n(Cc3cccnc3)c(=O)c2cc1Cl — half-life (liver microsomes; 1 µM, pH 7.4): < 5 min
CC(C)(C)OC(=O)N1CCC(Oc2ccc3c(=O)c4c(F)cc(Cl)cc4[nH]c3c2)C1 (stereo not shown) — half-life (liver microsomes; 1 µM, pH 7.4): > 60 min
O=c1c2cc(Cl)ccc2[nH]c(=S)n1Cc1cccnc1 — half-life (liver microsomes; 1 µM, pH 7.4): 27 min
O=c1c2ccc(Oc3cccc(OC(F)(F)F)c3)cc2[nH]c2cc(Cl)cc(F)c12 — half-life (liver microsomes; 1 µM, pH 7.4): 57 min
CC(=O)N1C[C@@H](C)[C@](O)(c2c(C)cc(-c3ccnc4[nH]cc(F)c34)cc2F)[C@@H](C)C1 — half-life (liver microsomes): 3.5 min
CC(C)(C)OC(=O)N1CCC(Oc2ccc3c(=O)c4c(Cl)cc(F)cc4[nH]c3c2)CC1 — half-life (liver microsomes; 1 µM, pH 7.4): > 60 min
Cc1[nH]c(C)c(S(=O)(=O)Nc2ccc(C(F)(F)F)c(Cl)c2)c1C(=O)N(C)C — half-life (liver microsomes): 3.9 min
COc1ccc(Oc2ccc3c(=O)c4c(F)cc(Cl)cc4[nH]c3c2)cc1 — half-life (liver microsomes; 1 µM, pH 7.4): > 60 min
O=C(Oc1coc(CSc2ncccn2)cc1=O)c1ccc([N+](=O)[O-])cc1 — half-life (liver microsomes): < 1 min
